Source: ChEMBL document CHEMBL1152217, “Affinity labeling of the proteasome by a belactosin A derived inhibitor” (Bioorg Med Chem Lett, 2008)
Calls of active or inactive are those of the source. No cut-off for these calls is given here. Residues, ends and D or L forms follow the SMILES beside them. *: point of attachment. Cbz = O=C(OCc1ccccc1)*

Experiments:
[1] = Inhibition of trypsin-like activity of 20S proteasome in human erythrocytes
Outline: (§1)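 Purified human erythrocyte 20S core particle (100–200 ng) mixed with inhibitors at varied concentrations in 25 mM HEPES pH 7.6, 0.5 mM EDTA, 0.03% SDS; SDS left out for the trypsin-like assay. Started by adding fluorogenic AMC substrate: Suc-LLVY-AMC (chymotrypsin-like), Boc-LRR-AMC (trypsin-like), Z-LLE-AMC (PGPH). Fluorescence read up to 1 h (ex 380, em 460 nm). Activity from slope; IC50 derived.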

[2] = target: T1, Proteasome Macropain subunit MB1 (Homo sapiens) (UniProt P28074); assay: Inhibition of MG132 binding to beta5 subunit of 20S proteasome in human HeLa cells at 1 uM by Western blotting analysis; assay type: cell-based
T1 sequence (whole entry): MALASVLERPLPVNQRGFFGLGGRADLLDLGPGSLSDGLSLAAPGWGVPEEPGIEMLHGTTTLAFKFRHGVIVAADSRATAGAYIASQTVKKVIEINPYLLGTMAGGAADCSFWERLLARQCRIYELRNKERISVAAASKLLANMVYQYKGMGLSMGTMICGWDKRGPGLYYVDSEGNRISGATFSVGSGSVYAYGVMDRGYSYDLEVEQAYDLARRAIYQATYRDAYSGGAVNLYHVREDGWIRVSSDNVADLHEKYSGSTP
Outline: (§2)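 Competition in intact HeLa cells. Cells were preincubated 1 h at 37 °C in serum-free medium with various concentrations of MG132, then given 1.0 µM dansyl-KF33955 for another hour. Cells were pelleted, lysed by sonication in urea/thiourea denaturing buffer, and resolved by SDS-PAGE. Remaining β subunit labeling was detected by anti-dansyl immunoblot.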

[3] = Inhibition of PGPH catalytic activity of 20S proteasome in human erythrocytes; outline: as §1
[4] = target: T2, Proteasome component C5 (Homo sapiens) (UniProt P20618); assay: Inhibition of MG132 binding to beta-1 subunit of 20S proteasome in human HeLa cells at 1 uM by Western blotting analysis; assay type: cell-based; outline: as §2
T2 sequence (whole entry): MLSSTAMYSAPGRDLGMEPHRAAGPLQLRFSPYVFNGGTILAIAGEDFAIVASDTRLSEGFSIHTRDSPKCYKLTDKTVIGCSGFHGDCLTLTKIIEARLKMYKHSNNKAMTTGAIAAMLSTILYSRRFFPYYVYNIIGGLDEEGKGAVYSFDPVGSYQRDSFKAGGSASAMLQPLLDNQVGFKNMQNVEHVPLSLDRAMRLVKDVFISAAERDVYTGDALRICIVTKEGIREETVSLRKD

[5] = Inhibition of chymotrypsin-like activity of 20S proteasome in human erythrocytes; outline: as §1
[6] = target: T1, Proteasome Macropain subunit MB1 (Homo sapiens); assay: Binding affinity to 20S proteasome beta5 subunit in intact human HeLa cells at 1 uM by Western blotting analysis; assay type: cell-based; conditions: TDE = time-dependent effect
Outline: (§3)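 Intact HeLa cells (RPMI 1640, 10% FCS) incubated with 1.0 µM dansyl-KF33955 at 37 °C in serum-free medium for varying times. Cells were pelleted, put in urea/thiourea denaturing buffer at 4 °C and sonicated. Lysates were run on SDS-PAGE and blotted to PVDF. Labeled β subunits were detected with anti-dansyl monoclonal antibody and ECL.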

[7] = target: T1, Proteasome Macropain subunit MB1 (Homo sapiens); assay: Binding affinity to 20S proteasome beta5 subunit in human erythrocyte at 1 uM by Western blotting analysis
Outline: (§4)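 Purified human erythrocyte 20S core particle solution incubated with 1.0 µM dansyl-KF33955 for various times, then diluted directly in 2× denaturing buffer (urea/thiourea/CHAPS/Triton, pH 8.8). Proteins resolved by SDS-PAGE and transferred to PVDF. Labeled β subunits detected by immunoblot with anti-dansyl monoclonal antibody and ECL.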

[8] = target: T1, Proteasome Macropain subunit MB1 (Homo sapiens); assay: Inhibition of clasto-lactacystin binding to beta5 subunit of 20S proteasome in human HeLa cells at 1 uM by Western blotting analysis; assay type: cell-based
[9] = target: T1, Proteasome Macropain subunit MB1 (Homo sapiens); assay: Binding affinity to 20S proteasome beta5 subunit in human erythrocyte at 1 uM after 1 hr by Western blotting analysis; outline: as §4
[10] = target: T2, Proteasome component C5 (Homo sapiens); assay: Binding affinity to 26S proteasome beta-1 subunit in human HeLa cell extract at 1 uM by Western blotting analysis; assay type: cell-free
Outline: (§5)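 26S proteasome extract from HeLa cells at 50–80% confluency. Cells were washed in ice-cold PBS and resuspended in pH 7.5 Tris buffer with sucrose, MgCl2, EDTA, DTT and 1 mM ATP. They were permeabilized with 0.025% digitonin for 5 min on ice, and the cytosol was recovered at 15,000g. The extract was labeled with 1.0 µM dansyl-KF33955 for various times, diluted in 2× denaturing buffer, resolved by SDS-PAGE and immunoblotted with anti-dansyl antibody.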

HeLa = assay: Growth inhibition of human HeLa cells after 48 hrs by MTT assay; assay type: functional, cell-based
Outline: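 HeLa cells grown in RPMI 1640 with 10% heat-inactivated fetal calf serum plus penicillin/streptomycin under 5% CO2. Inhibitors added at various concentrations for 48 h. Viability by MTT, absorbance at 570 nm. IC50 taken from growth inhibition.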

[11] = target: T2, Proteasome component C5 (Homo sapiens); assay: Binding affinity to 20S proteasome beta-1 subunit in human erythrocyte at 1 uM after 0.5 hr by Western blotting analysis; outline: as §4
[12] = target: Proteasome Macropain subunit (Homo sapiens) (UniProt P49721); assay: Binding affinity to 20S proteasome beta2 subunit in human HeLa cell extract at 1 uM by Western blotting analysis; assay type: cell-free; outline: as §5
[13] = target: Proteasome Macropain subunit (Homo sapiens) (UniProt P49721); assay: Binding affinity to 20S proteasome beta2 subunit in human erythrocyte at 1 uM after 1 hr by Western blotting analysis; outline: as §4
[14] = target: Proteasome Macropain subunit (Homo sapiens) (UniProt P49721); assay: Binding affinity to 20S proteasome beta2 subunit in human erythrocyte at 1 uM after 0.5 hr by Western blotting analysis; outline: as §4
[15] = target: T2, Proteasome component C5 (Homo sapiens); assay: Binding affinity to 20S proteasome beta-1 subunit in human erythrocyte at 1 uM after 1 hr by Western blotting analysis; outline: as §4
[16] = target: Proteasome subunit beta type-5 (Homo sapiens) (UniProt P28074); assay: Binding affinity to 20S proteasome beta5 subunit in human erythrocyte at 1 uM after 0.5 hr by Western blotting analysis
[17] = target: T1, Proteasome Macropain subunit MB1 (Homo sapiens); assay: Binding affinity to 20S proteasome beta5 subunit in human HeLa cell extract at 1 uM by Western blotting analysis; assay type: cell-free; outline: as §5
[18] = target: Proteasome Macropain subunit (Homo sapiens) (UniProt P49721); assay: Binding affinity to 20S proteasome beta2 subunit in human erythrocyte at 1 uM by Western blotting analysis; outline: as §4
[19] = target: T2, Proteasome component C5 (Homo sapiens); assay: Binding affinity to 20S proteasome beta-1 subunit in human erythrocyte at 1 uM by Western blotting analysis; outline: as §4
[20] = target: Proteasome Macropain subunit (Homo sapiens) (UniProt P49721); assay: Binding affinity to 20S proteasome beta2 subunit in intact human HeLa cells at 1 uM by Western blotting analysis; assay type: cell-based; conditions: TDE = time-dependent effect; outline: as §3
[21] = target: T2, Proteasome component C5 (Homo sapiens); assay: Binding affinity to 20S proteasome beta-1 subunit in intact human HeLa cells at 1 uM by Western blotting analysis; assay type: cell-based; conditions: TDE = time-dependent effect; outline: as §3
[22] = target: Proteasome Macropain subunit (Homo sapiens) (UniProt P49721); assay: Inhibition of clasto-lactacystin binding to beta2 subunit of 20S proteasome in human HeLa cells at 1 uM by Western blotting analysis; assay type: cell-based

Sequence of Proteasome Macropain subunit (Homo sapiens) (P49721 whole entry): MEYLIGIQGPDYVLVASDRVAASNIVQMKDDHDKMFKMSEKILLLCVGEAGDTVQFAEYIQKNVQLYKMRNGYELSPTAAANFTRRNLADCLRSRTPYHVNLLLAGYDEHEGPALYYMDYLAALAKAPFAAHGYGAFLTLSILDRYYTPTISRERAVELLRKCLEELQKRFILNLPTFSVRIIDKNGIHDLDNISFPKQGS

| SMILES | IC50 [1] [nM] | Activity [2] | IC50 [3] [nM] | Activity [4] | IC50 [5] [nM] | Activity [8] | IC50 (HeLa) [nM] | Activity [22] | also measured |
| --- | --- | --- | --- | --- | --- | --- | --- | --- | --- |
| CC(C)C[C@@H](C=O)NC(=O)[C@H](CC(C)C)NC(=O)[C@H](CC(C)C)NC(=O)OCc1ccccc1 [MG-132] (Cbz-Leu-Leu-Leu-aldehyde) | 2100 | Active | 120 | Active | 11 | – | – | – | – |
| CC[C@H](C)[C@@H]1C(=O)O[C@H]1C(=O)N[C@H]1C[C@H]1C[C@H](NC(=O)[C@H](C)NC(=O)CCCCCNS(=O)(=O)c1cccc2c(N(C)C)cccc12)C(=O)OCc1ccccc1 | 2100 | Active | 150 | Active | 29 | Active | 9800 | Active | Activity [6]: tde; Activity [7]: Active; Activity [9]: Active; Activity [10]: Active; Activity [11]: Active; Activity [12]: Active; Activity [13]: Active; Activity [14]: Active; Activity [15]: Active; Activity [16]: Active; Activity [17]: Active; Activity [18]: Active; Activity [19]: Active; Activity [20]: tde; Activity [21]: tde |
| CC(C)[C@H](O)[C@]12NC(=O)[C@H](C)[C@@H]1OC2=O | 690 | – | 8300 | – | 29 | Active | – | Active | – |
| CC[C@H](C)[C@@H]1C(=O)O[C@H]1C(=O)N[C@H]1C[C@H]1C[C@H](NC(=O)[C@H](C)N)C(=O)O [BELACTOSIN A] | 4900 | – | 14000 | – | 820 | – | 37000 | – | – |
| CC[C@H](C)[C@@H]1C(=O)O[C@H]1C(=O)N[C@H]1C[C@H]1C[C@H](NC(=O)[C@H](C)N)C(=O)OCc1ccccc1 | 450 | – | 3700 | – | 340 | – | 500 | – | – |
